Results as given in ChEMBL document CHEMBL1125125, “Thiazolo[4,5-d]pyrimidine nucleosides. The synthesis of certain 3-beta-D-ribofuranosylthiazolo[4,5-d]pyrimidines as potential immunotherapeutic agents” (J Med Chem, 1990).

What was measured:
Mus musculus [1] = organism: Mus musculus; assay: Ability to activate CBA/CaJ Mice spleen cells to proliferate in vitro by measuring new DNA synthesis in a [3H]thymidine incorporation assay at 0.20 mM; type: functional
In short: (§1)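 Spleen cells from CBA/CaJ mice, 1 × 10^5 per 0.2 mL, cultured with compound for 48 h in total. [3H]thymidine (0.5 μCi/0.02 mL) was added after 24 h, then cells were harvested and uptake was counted in a β-counter. Results are CPM as mean ± SD of quadruplicate assays.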

Semliki Forest virus [2] = assay: Effect against semliki forest virus infection in mice at an ip dose of 100 mg/kg; type: functional; details: route intraperitoneal
In short: (§2)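 Female Swiss Webster mice (about 20 g) received compound or placebo ip in aqueous 2% sodium bicarbonate as half-daily doses at -24 and -18 h before virus. […] Read-outs were survivors/total over 21 days and mean survival time of mice that died. Mice dying within a day or two of dosing were excluded. Significance was by two-tailed Fisher exact test.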

YAC-1 [3] = assay: (§3) In vivo effect on murine NK cell activity in isolated CBA/CaJ mice spleen cells and cytotoxicity measured against YAC-1 cells at a targetor ratio 50:1; type: functional, Mus musculus
In short: (§4)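 Female CBA/CaJ mice aged 6–8 weeks, two per group, received 150 mg/kg ip in 2% aqueous sodium bicarbonate as 75 mg/kg bid for one day; the placebo was vehicle. After 24 h, spleen cells were pooled and tested against YAC-1 targets in a 4-h 51Cr-release assay, in triplicate, at the stated effector:target ratio.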

Semliki Forest virus [4] = assay: Effect against semliki forest virus infection in mice at an ip dose of 100 mg/kg; 6/12; type: functional; details: route intraperitoneal; in short: as §2
Semliki Forest virus [5] = assay: Effect against semliki forest virus infection in mice at an ip dose of 200 mg/kg; type: functional; details: route intraperitoneal; in short: as §2
Mus musculus [6] = organism: Mus musculus; assay: Ability to activate CBA/CaJ Mice spleen cells to proliferate in vitro by measuring new DNA synthesis in a [3H]thymidine incorporation assay at 0.05 mM; type: functional; in short: as §1
Mus musculus [7] = organism: Mus musculus; assay: Ability to activate CBA/CaJ Mice spleen cells to proliferate in vitro by measuring new DNA synthesis in a [3H]thymidine incorporation assay at 0 mM; type: functional; in short: as §1
Mus musculus [8] = organism: Mus musculus; assay: Ability to activate CBA/CaJ Mice spleen cells to proliferate in vitro by measuring new DNA synthesis in a [3H]thymidine incorporation assay at 0.40 mM; type: functional; in short: as §1
YAC-1 [9] = assay: (§5) In vivo effect on murine NK cell activity in isolated CBA/CaJ mice spleen cells and cytotoxicity measured against YAC-1 cells at a targetor ratio 100:1; type: functional, Mus musculus; in short: as §4
Semliki Forest virus [10] = assay: Effect against semliki forest virus infection in mice at an ip dose of 200 mg/kg; 3/12; type: functional; details: route intraperitoneal; in short: as §2
Mus musculus [11] = organism: Mus musculus; assay: Ability to activate CBA/CaJ Mice spleen cells to proliferate in vitro by measuring new DNA synthesis in a [3H]thymidine incorporation assay at 0.01 mM; type: functional; in short: as §1
Mus musculus [12] = assay: Effect against semliki forest virus infection in mice at an ip dose of 100 mg/kg; 0/12; type: functional; details: route intraperitoneal; in short: as §2
Mus musculus [13] = assay: Effect against semliki forest virus infection in mice at an ip dose of 100 mg/kg.; type: functional; details: route intraperitoneal; in short: as §2
YAC-1 [14] = assay: In vivo effect on murine NK cell activity in isolated CBA/CaJ mice spleen cells and cytotoxicity measured against YAC-1 cells at a targetor ratio 50:1.; type: functional, Mus musculus; in short: as §4
Mus musculus [15] = assay: Effect against semliki forest virus infection in mice at an ip dose of 200 mg/kg; 2/11; type: functional; details: route intraperitoneal; in short: as §2
Mus musculus [16] = assay: Effect against semliki forest virus infection in mice at an ip dose of 200 mg/kg.; type: functional; details: route intraperitoneal; in short: as §2
YAC-1 [17] = assay: In vivo effect on murine NK cell activity in isolated CBA/CaJ mice spleen cells and cytotoxicity measured against YAC-1 cells at a targetor ratio 100:1.; type: functional, Mus musculus; in short: as §4
Mus musculus [18] = assay: Effect against semliki forest virus infection in mice at an ip dose of 100 mg/kg; 4/9; type: functional; details: route intraperitoneal; in short: as §2
Mus musculus [19] = assay: Effect against semliki forest virus infection in mice at an ip dose of 200 mg/kg''; 11/11; type: functional; details: route intraperitoneal; in short: as §2
Semliki Forest virus [20] = assay: Effect against semliki forest virus infection in mice at an ip dose of 200 mg/kg; 9/12; type: functional; details: route intraperitoneal; in short: as §2
YAC-1 [21] = assay: as §5; type: organism-based; details: mouse; in short: as §4
YAC-1 [22] = assay: as §3; type: organism-based; details: mouse; in short: as §4
Semliki Forest virus [23] = assay: Effect against semliki forest virus infection in mice at an ip dose of 200 mg/kg; 11/12; type: functional; details: route intraperitoneal; in short: as §2
Semliki Forest virus [24] = assay: Effect against semliki forest virus infection in mice at an ip dose of 100 mg/kg; 11/12; type: functional; details: route intraperitoneal; in short: as §2

**Q.** `Nc1nc(O)c2nc(S)n([C@@H]3O[C@H](CO)[C@@H](O)[C@H]3O)c2n1` was tested. Which CPM (Mus musculus [1]) did it give?
**A.** 23092

**Q.** What about the Mean survival time (Semliki Forest virus [2]) of the same compound?
**A.** 8 days

**Q.** And the “% cytotoxicity” value (YAC-1 [3])?
**A.** 43.53%

**Q.** And the Survivors (Semliki Forest virus [4])?
**A.** 50%

**Q.** And the Mean survival time (Semliki Forest virus [5])?
**A.** 7.5 days

**Q.** And the CPM (Mus musculus [6])?
**A.** 5372

**Q.** And the CPM (Mus musculus [7])?
**A.** 3633

**Q.** What about the CPM (Mus musculus [8]) of the same compound?
**A.** 40690

**Q.** What about the “% cytotoxicity” value (YAC-1 [9]) of the same compound?
**A.** 61.33%

**Q.** And the Survivors (Semliki Forest virus [10])?
**A.** 25%

**Q.** What about the CPM (Mus musculus [11]) of the same compound?
**A.** 3911

**Q.** Which CPM (Mus musculus [1]) does the source give for `Nc1nc2c(nc(Br)n2[C@@H]2O[C@H](CO)[C@@H](O)[C@H]2O)c(=O)[nH]1` here?
**A.** 9199

**Q.** What about the Survivors (Mus musculus [12]) of the same compound?
**A.** 0%

**Q.** What about the Mean survival time (Mus musculus [13]) of the same compound?
**A.** 7.7 days

**Q.** What about the Cytotoxicity (YAC-1 [14]) of the same compound?
**A.** 31.33%

**Q.** And the Survivors (Mus musculus [15])?
**A.** 18%

**Q.** And the CPM (Mus musculus [6])?
**A.** 4835

**Q.** What about the Mean survival time (Mus musculus [16]) of the same compound?
**A.** 7.1 days

**Q.** What about the CPM (Mus musculus [7]) of the same compound?
**A.** 5204

**Q.** What about the Cytotoxicity (YAC-1 [17]) of the same compound?
**A.** 45.44%

**Q.** And the CPM (Mus musculus [8])?
**A.** 16771

**Q.** What about the CPM (Mus musculus [11]) of the same compound?
**A.** 4387

**Q.** With `Nc1nc(O)c2sc(=S)n(C3O[C@H](CO)[C@@H](O)[C@H]3O)c2n1` (stereo not given in full) as the compound, how does the CPM (Mus musculus [1]) read?
**A.** 43779

**Q.** What about the Survivors (Mus musculus [18]) of the same compound?
**A.** 44%

**Q.** What about the Mean survival time (Mus musculus [13]) of the same compound?
**A.** 7 days

**Q.** And the Cytotoxicity (YAC-1 [14])?
**A.** 28.89%

**Q.** And the CPM (Mus musculus [6])?
**A.** 15711

**Q.** What about the Mean survival time (Mus musculus [16]) of the same compound?
**A.** >21 days

**Q.** And the CPM (Mus musculus [7])?
**A.** 3111

**Q.** And the Cytotoxicity (YAC-1 [17])?
**A.** 41.38%

**Q.** And the Survivors (Mus musculus [19])?
**A.** 100%

**Q.** What about the CPM (Mus musculus [8]) of the same compound?
**A.** 53493

**Q.** And the CPM (Mus musculus [11])?
**A.** 4230

**Q.** What does the source list for `Cn1c(=O)n(C2O[C@H](CO)[C@@H](O)[C@H]2O)c2nc(N)nc(O)c21` (stereo not given in full)?
**A.** CPM (Mus musculus [1]): 72000; Mean survival time (Semliki Forest virus [2]): 7.7 days; Survivors (Semliki Forest virus [4]): 50%; Mean survival time (Semliki Forest virus [5]): 6.3 days; CPM (Mus musculus [6]): 35980; CPM (Mus musculus [7]): 2000; Survivors (Semliki Forest virus [20]): 75%; CPM (Mus musculus [8]): 94100; Cytotoxicity (YAC-1 [21]): 57.89%; Cytotoxicity (YAC-1 [22]): 58.8%; CPM (Mus musculus [11]): 6012

**Q.** Which CPM (Mus musculus [1]) does the source give for `Nc1nc2c(sc(=O)n2[C@@H]2O[C@H](CO)[C@@H](O)[C@H]2O)c(=O)[nH]1` [ISATORIBINE] here?
**A.** 96680

**Q.** And the Survivors (Semliki Forest virus [23])?
**A.** 92%

**Q.** What about the Mean survival time (Semliki Forest virus [2]) of the same compound?
**A.** 8 days

**Q.** And the Mean survival time (Semliki Forest virus [5])?
**A.** 6 days

**Q.** What about the Survivors (Semliki Forest virus [24]) of the same compound?
**A.** 92%

**Q.** And the CPM (Mus musculus [6])?
**A.** 54150

**Q.** And the CPM (Mus musculus [7])?
**A.** 2000

**Q.** And the CPM (Mus musculus [8])?
**A.** 107000

**Q.** And the Cytotoxicity (YAC-1 [21])?
**A.** 67.8%

**Q.** What about the Cytotoxicity (YAC-1 [22]) of the same compound?
**A.** 74.8%

**Q.** And the CPM (Mus musculus [11])?
**A.** 12000
